Sampled rows, rich in hits. Any-hit rate of the full collection: about 4.6%.
WT yeast gro inh = growth inhibition of WT yeast, mitochondrial fusion screen; mitochondrial fusion phenotypic screen, WT strain; inhibition, % at 10 µM; 190,000 compounds, 2.1% hits; AID 1362; in the data active = inhibition above about 58%; tested in S. cerevisiae
RAM inhibit = yeast RAM network inhibition; S. cerevisiae dse1pr::URA3 reporter, 5-FOA growth OD615, 2 d; analog-sensitive cbk1-as2 kinase mutant strain; inhibition, % at 50 µM; 190,000 compounds, 1.8% hits;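 active = inhibition above a set limit, 3 SD over mean compound inhibition, cut at about 8.4% in these data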;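 also: 0% = DMSO-only wells with no growth and 100% = 10 µM 1-NA-PP1 full growth; inhibition rescues growth on 5-FOA so higher OD means more RAM inhibition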
Arbovirus anti = blocks arbovirus infection; inhibition, % at 10 µM; 200,000 compounds, 0.37% hits; arbovirus infection cell-based antiviral screen; in the data active = inhibition above about 30%
Hck Nef HTS = human Hck-Nef kinase inhibition | P08631 | inhibition, % at 20 µM | AID 463187 | Recombinant Hck-YEEI plus Nef, Z-Lyte FRET kinase assay | 220,000 compounds, 0.68% hits;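 active = Hck-Nef kinase inhibition above about 50%, limit read from the data; inactive = inhibition below that limit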;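 also: 0% = DMSO with Hck plus Nef and 100% = Hck alone without Nef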
Target sequence (P08631 whole entry, looked up): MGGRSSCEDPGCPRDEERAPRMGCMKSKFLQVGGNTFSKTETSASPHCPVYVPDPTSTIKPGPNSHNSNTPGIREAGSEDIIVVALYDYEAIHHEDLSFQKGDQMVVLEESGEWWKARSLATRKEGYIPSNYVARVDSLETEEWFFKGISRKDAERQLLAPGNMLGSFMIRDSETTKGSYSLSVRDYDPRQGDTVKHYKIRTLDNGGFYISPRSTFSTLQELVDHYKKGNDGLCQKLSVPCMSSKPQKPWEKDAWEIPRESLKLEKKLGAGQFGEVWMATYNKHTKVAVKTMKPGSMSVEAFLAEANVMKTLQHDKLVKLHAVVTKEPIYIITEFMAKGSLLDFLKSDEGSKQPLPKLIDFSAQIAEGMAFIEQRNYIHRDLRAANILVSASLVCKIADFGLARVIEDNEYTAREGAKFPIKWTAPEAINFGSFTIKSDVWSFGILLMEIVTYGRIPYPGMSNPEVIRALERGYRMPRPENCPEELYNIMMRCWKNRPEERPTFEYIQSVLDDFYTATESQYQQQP
NCF1 inh = inhibitors of human p47phox binding; P14598; 220,000 compounds, 0.53% hits; p47phox/p22phox peptide binding, fluorescence polarization, 2 h; inhibition, % at 24.7 µM; AID 1274;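 active = inhibition above about 30%, limit read from the data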;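 also: 0% = p47phox with labelled peptide and 100% = labelled peptide alone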
Calb biofilm kill = mixtures killing C. albicans biofilm. C. albicans biofilm persisters + clotrimazole, fluorescence viability; primary screen in compound mixtures of four per well. inhibition, % at 7.6 µM. 120,000 compounds, 0.02% hits;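 active = inhibition above 30.3% in the primary screen of four-compound pools, then above 30% when the compound was retested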;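 also: compounds exposed to preformed 24 h biofilms for 48 h; 0% = untreated biofilm control and 100% = clotrimazole plus chlorhexidine kill blank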
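System: C. albicans CAF4-2 wild-type biofilms; Medium: RPMI/MOPS medium, pH 7.0; Reagent: Clotrimazole, 50 µg/mL; Times: biofilm formation 24 h, compound exposure 48 h, 37 °C; Detection: 2-h Alamar Blue fluorescence, 535/590 nm excitation/emission; Evaluation: percent inhibition of biofilm viability.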
The depositor's hits bear a star; nt = no result given; + = active, no number.

SMILES	WT yeast gro inh	RAM inhibit	Arbovirus anti	Hck Nef HTS	NCF1 inh	Calb biofilm kill
Cc1c(Cl)c(C(=O)NC2C3CC4CC(C3)CC2C4)nn1C (stereo not given)	-7	-1	2	4	-7	4
NS(=O)(=O)c1ccc(Sc2nc3ccccc3s2)c([N+](=O)[O-])c1	nt	nt	nt	36	-12	24
COc1cc(NC(=O)c2ccc(-c3ccc(Br)cc3)o2)ccc1NC(=O)C(C)C	-11	6	-14	11	-12	nt
COC(=O)c1sc2ccccc2c1NC(=O)c1coc2ccccc2c1=O	-5	1	10	6	10	10
COc1ccc(N2C(=O)C3CCCN3C2c2cc(OC)c(OC)c(OC)c2)cc1 (stereo not given)	2	0	5	1	35*	nt
CC(C)c1ccccc1NC(=S)NN(Cc1ccccc1)c1ccccc1	62*	6	-16	0	-1	nt
CCOc1ccc(NC(=O)Cn2sc3nc(C)cc(C)c3c2=O)cc1	nt	nt	nt	-136	40*	21
Cc1ccc(S(=O)(=O)c2c(N)n(NC(=O)C3CC3)c3nc4ccccc4nc23)cc1	1	0	11	73*	-28	nt
CCOC(=O)c1cc2c(=O)n3cccc(C)c3nc2n(CCOC)c1=NC(C)=O	nt	nt	nt	87*	-10	16
O=C(NCc1ccco1)c1cc2ccc(O)cc2oc1=O	-3	2	9	+	-35	nt
C=CCn1c(-c2cccn(Cc3ccccc3)c2=O)n[nH]c1=S	-12	-1	-1	1	-6	nt
NNC(=O)c1cccc(COc2cccc(Br)c2)c1	73*	0	-33	2	5	nt
Cc1c(C)c2cc(Cl)c(O)c(CN3CCN(C)CC3)c2oc1=O	7	-1	1	66*	-6	nt
Cc1cc(C)c(-c2cc(NC(=O)COC(=O)c3ccc(CO)cc3)n(-c3ccccc3)n2)cc1C	14	3	-1	-35	+	13
COc1ccc(NC(=O)CSc2nc3ccccc3c3nc4ccccc4n23)cc1	-12	0	-14	2	27	7
Cc1c([N+](=O)[O-])c(C(=O)Sc2ccc(Br)cc2)nn1C	nt	nt	nt	-3	39*	14
COc1ccc(-n2nc(C(=O)NCc3ccco3)c3c4ccccc4n(C)c3c2=O)cc1Cl	-8	9.8*	0	-3	-4	nt
CCOC(=O)CSc1ccc(S(=O)(=O)N(C)C2CCCCC2)cc1[N+](=O)[O-]	20	8	-2	-2	-11	nt
COc1ccc(C(=O)/C=C/C(=O)N(CC(=O)NC2CCCCC2)Cc2ccccc2OC)c(O)c1	2	6	-40	42	33*	8
O=S(=O)(c1ccc(Cl)s1)N1CCC(Cc2ccccc2)CC1	37	8.9*	11	10	-6	nt
N#CCCN(Cc1cccnc1)C(=S)Nc1ccccc1Cl	-2	-1	19	12	37*	10
CC(=O)c1cc2ccc(O)cc2oc1=O	nt	nt	nt	+	-10	18
CCN1CCN(c2ccc(NC(=O)CCc3c(C)nc4c(-c5ccc(F)cc5)c(C)nn4c3C)cc2)CC1	22	1	-24	24	2	13
Cc1cc(C)c(N2CCN(S(=O)(=O)N3CCCCCC3)CC2)c(C)c1	61*	11*	-11	0	-13	nt
Cc1ccc(-n2c(=O)c3c4c(sc3n3c(=S)[nH]nc23)CCC4)cc1	nt	nt	nt	-1	-3	13
SMILES	WT yeast gro inh	RAM inhibit	Arbovirus anti	Hck Nef HTS	NCF1 inh	Calb biofilm kill
Cc1ccc(C(c2nnnn2CC2CCCO2)N2CCN(c3cccc(C)c3C)CC2)cc1 (stereo not given)	60*	-1	-31	1	2	nt
CN(C)/C=N/C(=S)Nc1ccc(Cl)cc1Cl	14	1	0	11	2	10
N#Cc1ccccc1NC(=O)c1ccc2c(Cl)c3c(nc2c1)CCCC3	32	1	-1	1	-5	12
O=C1C=CC(=O)N1c1cccc(-c2ccccc2)c1	nt	nt	nt	-38	5	-2
COCCCNC(=S)Nc1cccc2ncccc12	15	4	-3	13	-3	27
CC(=O)/C(=C/c1ccc(N(C)C)cc1)C(=O)c1ccccc1	6	6	-8	1	-30	24
Cc1ccc(S(=O)(=O)c2c(N)n(CCCN(C)C)c3nc4ccccc4nc23)cc1	nt	nt	nt	94*	-26	13
CN(C)c1ccc(P(=O)(CC(=O)N/N=C/c2ccc(C#N)cc2)OCCCl)cc1 (stereo not given)	-12	0	2	-7	-8	12
CS(=O)(=O)N(Cc1ccc(C(=O)Nc2ccccc2Sc2ccccc2)cc1)c1ccccc1	9	4	-1	0	-11	nt
CCOCc1c(C(=O)OCC(=O)Nc2ccc(C)c(S(=O)(=O)N(C)C)c2)oc2ccccc12	-3	8.7*	0	1	-11	15
CC(=O)C1=C(c2cccc([N+](=O)[O-])c2)N(C(C)=O)n2c(C)nnc2S1	60*	0	-6	-16	-4	10
COc1cc(C(=O)Nc2sc(C)c(C)c2C(=O)O)cc(OC)c1OC	-12	2	44*	19	-11	8
O=C(NCc1ccccc1)C(=O)NCC(c1ccco1)N1CCN(c2ccccc2F)CC1 (stereo not given)	23	0	-7	23	59*	-9
Cc1cccc(C(=O)NC(NCCc2ccccc2)C(Cl)(Cl)Cl)c1 (stereo not given)	59*	1	-6	-1	0	nt
CC(=O)Nc1ccc(S(=O)(=O)NCCC(=O)OCCN2C(=O)c3ccccc3C2=O)cc1	73*	0	-7	0	-16	nt
COC(=O)Cn1ccc(N(C)C)c(C#N)c1=O	60*	1	12	4	6	nt
CC(=O)Nc1sc(N/N=C\c2cccc(Cl)c2)nc1-c1cccs1	8	1	-18	1	-15	15
N#CCCN(Cc1cccnc1)C(=S)Nc1ccc(OC(F)F)cc1	-10	0	31*	15	1	8
O=C(COc1ccc(Cl)cc1Cl)Nc1ccccn1	66*	2	-11	7	-10	nt
O=C(COC(=O)/C=C/c1ccccc1)Nc1cccc(Oc2ccccc2)c1	3	8.9*	-4	5	-19	-1
O=C(Nc1sc(-c2ccccc2)cc1C(=O)O)c1ccccc1	nt	nt	nt	27	-65	19
CCNC(=O)COC(=O)c1csc2c1CCCC2	-12	-1	3	5	5	17
CCCCCCOc1ccc(N2C(=O)CC(S/C(N)=N/N=C(\C)c3cccs3)C2=O)cc1 (stereo not given)	38	5	2	0	-14	nt
CCCCCCNC(=O)N[C@@H](C(=O)NCCC[C@H]1CN2C(=NC[C@@H]2Cc2ccccc2)N1CCc1cccc(OC)c1)C(C)C	nt	nt	nt	10	66*	16
COCCN1C(=O)C(=O)/C(=C(/O)c2ccc(C)cc2)C1c1ccccn1 (stereo not given)	-3	1	-3	18	2	8
S=C(NNc1cccc(Cl)c1)NC1CCCCC1	61*	3	-15	-43	-8	15
Fc1ccccc1NC(=S)N(CCCN1CCOCC1)Cc1cccnc1	0	-1	9	-3	-10	7

Screens deposited in PubChem BioAssay by several laboratories.
